The target of series [1] is Cytochrome P450 2B1 (Rattus norvegicus) (UniProt P00176). Briefly: Inhibition of CYP2B1 (rat)-mediated depentylation of resorufin pentyl ether after 5 mins by spectrofluorimetric analysis.
Another series deals with T1, CYP2A6 (Homo sapiens, UniProt P11509).
T1 sequence (P11509 whole entry): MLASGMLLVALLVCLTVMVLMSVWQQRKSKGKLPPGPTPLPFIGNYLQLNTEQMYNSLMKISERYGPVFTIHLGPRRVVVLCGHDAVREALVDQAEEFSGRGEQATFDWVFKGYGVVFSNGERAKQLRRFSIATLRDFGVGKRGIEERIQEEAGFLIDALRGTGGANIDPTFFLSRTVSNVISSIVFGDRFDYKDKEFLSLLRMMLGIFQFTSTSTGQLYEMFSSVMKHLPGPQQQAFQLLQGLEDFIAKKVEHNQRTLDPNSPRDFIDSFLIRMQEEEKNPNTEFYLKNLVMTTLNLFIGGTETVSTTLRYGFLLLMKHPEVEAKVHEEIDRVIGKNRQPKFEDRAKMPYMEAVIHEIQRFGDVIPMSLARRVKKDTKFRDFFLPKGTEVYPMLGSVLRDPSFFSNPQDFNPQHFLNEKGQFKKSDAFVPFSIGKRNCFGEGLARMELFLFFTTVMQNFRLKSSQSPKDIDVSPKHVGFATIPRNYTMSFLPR
Briefly: Inhibition of CYP2A6 (unknown origin)-mediated coumarin 7-hydroxylation after 5 mins by spectrofluorimetric analysis. As to conditions: probe coumarin (7-hydroxylation). The essentials:
(§1)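 Microsomal P450 (final 5 nM) in 0.1 M potassium phosphate pH 7.6 with MgCl2; resorufin ether or coumarin substrate final 5 μM from DMSO stock; inhibitor added in DMSO, DMSO alone for controls. Reaction started with NADPH regenerating system (NADP+, glucose 6-phosphate, G6P dehydrogenase) at 37 °C; product formation followed fluorimetrically as progress curves.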

The target of a further series is T2, Cytochrome P450 1A1 (Homo sapiens, UniProt P04798).
T2 sequence (P04798 whole entry): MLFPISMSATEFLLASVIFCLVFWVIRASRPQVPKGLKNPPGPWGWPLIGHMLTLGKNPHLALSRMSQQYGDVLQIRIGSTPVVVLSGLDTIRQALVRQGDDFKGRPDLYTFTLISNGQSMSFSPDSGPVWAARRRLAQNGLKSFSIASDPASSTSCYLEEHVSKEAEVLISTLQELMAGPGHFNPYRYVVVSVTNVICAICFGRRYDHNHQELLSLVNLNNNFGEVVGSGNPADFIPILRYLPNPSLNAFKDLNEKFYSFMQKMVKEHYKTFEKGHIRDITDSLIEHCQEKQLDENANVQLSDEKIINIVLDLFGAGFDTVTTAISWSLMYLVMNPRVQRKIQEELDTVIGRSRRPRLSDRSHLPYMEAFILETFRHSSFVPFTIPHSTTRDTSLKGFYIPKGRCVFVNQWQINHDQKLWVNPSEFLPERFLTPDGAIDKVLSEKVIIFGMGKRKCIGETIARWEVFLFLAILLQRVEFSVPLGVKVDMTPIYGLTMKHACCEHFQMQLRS
As to the kind of experiment: Inhibition of CYP1A1 (unknown origin)-mediated deethylation of resorufin ethyl ether after 5 mins by spectrofluorimetric analysis. In short, it runs like this:
as §1

Where only a bound is given, the exact number is not on record here.

Sequence of Cytochrome P450 2B1 (Rattus norvegicus) (P00176 whole entry, looked up): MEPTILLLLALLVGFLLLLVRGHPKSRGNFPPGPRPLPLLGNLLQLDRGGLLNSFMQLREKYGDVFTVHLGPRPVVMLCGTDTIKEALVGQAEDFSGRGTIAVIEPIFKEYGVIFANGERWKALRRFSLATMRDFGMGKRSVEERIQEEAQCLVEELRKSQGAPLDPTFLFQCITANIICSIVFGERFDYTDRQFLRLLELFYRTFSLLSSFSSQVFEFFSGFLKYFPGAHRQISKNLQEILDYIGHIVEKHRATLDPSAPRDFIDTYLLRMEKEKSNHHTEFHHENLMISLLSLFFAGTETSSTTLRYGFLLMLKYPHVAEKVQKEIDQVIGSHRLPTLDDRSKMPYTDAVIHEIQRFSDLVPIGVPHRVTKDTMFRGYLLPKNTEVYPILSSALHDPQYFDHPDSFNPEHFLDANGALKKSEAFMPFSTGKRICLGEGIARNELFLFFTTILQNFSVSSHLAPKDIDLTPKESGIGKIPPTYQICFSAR

A word on the IC50: it is the concentration that inhibits the measured activity by half. Read a high IC50 as weaker potency. `O=c1cccc2oc(-c3ccc4c(c3)C=CCO4)cc(O)c1-2` displayed an IC50 in series [1] of over 25 µM. Besides, at CYP2A6, the IC50 at 5 min was over 25 µM.

In the case of `C#CCOc1ccc(-c2cc(O)c3c(=O)cccc-3o2)cc1`, the IC50 in series [1] is over 25 µM. Further, the IC50 at 5 min against CYP2A6 was over 25 µM. For `O=c1cccc2oc(-c3ccc4c(c3)OCC=C4)cc(O)c1-2`, in series [1], the IC50 is over 25 µM. The compound further gave an IC50 at 5 min against CYP2A6 of over 25 µM. Compound `O=c1cccc2oc(-c3cccc4c3C=CCO4)cc(O)c1-2` gave a half-inhibitory concentration (IC50) in series [1] of over 25 µM. Further, at CYP2A6, the IC50 at 5 min was over 25 µM. In series [1], `C#CCOc1cccc(-c2cc(O)c3c(=O)cccc-3o2)c1` gave an IC50 of 4.08 µM. Further, on CYP2A6, the IC50 at 5 min was over 25 µM.

The compound `O=c1cc(-c2ccccc2)oc2cccc(O)c12` [5-Hydroxy-2-phenyl-chromen-4-one] had an IC50 on Cytochrome P450 1A1 of 4.03 µM. This counts as single-digit micromolar.

Source of the values: BindingDB's records for doi:10.1021/jm4003654 (Xavier University of Louisiana, 2013).
